Assay results published in ChEMBL document CHEMBL1932952, “Synthesis and biochemical analysis of 2,2,3,3,4,4,5,5,6,6,7,7-dodecafluoro-N-hydroxy-octanediamides as inhibitors of human histone deacetylases” (Bioorg Med Chem, 2012).

How the values were obtained:
[1] = biological target: T1, Histone deacetylase-like amidohydrolase (Alcaligenes sp. (strain DSM 11172) (Bordetella sp. (strain FB188)), UniProt Q70I53); test: Inhibition of Bordetella FB188 HDAH using Boc-L-Lys(acetyl)-MCA as substrate by fluorogenic enzymatic assay
T1 sequence (Q70I53 whole entry): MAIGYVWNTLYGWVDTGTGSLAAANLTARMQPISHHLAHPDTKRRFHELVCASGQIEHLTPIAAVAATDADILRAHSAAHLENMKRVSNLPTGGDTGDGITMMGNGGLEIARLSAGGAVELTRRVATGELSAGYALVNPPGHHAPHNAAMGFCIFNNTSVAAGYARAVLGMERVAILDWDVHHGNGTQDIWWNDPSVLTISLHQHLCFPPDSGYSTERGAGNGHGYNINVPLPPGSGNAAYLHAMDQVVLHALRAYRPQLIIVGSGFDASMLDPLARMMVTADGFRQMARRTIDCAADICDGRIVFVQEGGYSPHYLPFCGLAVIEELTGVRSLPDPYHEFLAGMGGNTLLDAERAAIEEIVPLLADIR

Histone deacetylase 1 = Histone deacetylase 1 (Homo sapiens, UniProt Q13547); test: Inhibition of recombinant human HDAC1 using Boc-L-Lys(acetyl)-MCA as substrate by fluorogenic enzymatic assay
Chain of Histone deacetylase 1 (Q13547 whole entry): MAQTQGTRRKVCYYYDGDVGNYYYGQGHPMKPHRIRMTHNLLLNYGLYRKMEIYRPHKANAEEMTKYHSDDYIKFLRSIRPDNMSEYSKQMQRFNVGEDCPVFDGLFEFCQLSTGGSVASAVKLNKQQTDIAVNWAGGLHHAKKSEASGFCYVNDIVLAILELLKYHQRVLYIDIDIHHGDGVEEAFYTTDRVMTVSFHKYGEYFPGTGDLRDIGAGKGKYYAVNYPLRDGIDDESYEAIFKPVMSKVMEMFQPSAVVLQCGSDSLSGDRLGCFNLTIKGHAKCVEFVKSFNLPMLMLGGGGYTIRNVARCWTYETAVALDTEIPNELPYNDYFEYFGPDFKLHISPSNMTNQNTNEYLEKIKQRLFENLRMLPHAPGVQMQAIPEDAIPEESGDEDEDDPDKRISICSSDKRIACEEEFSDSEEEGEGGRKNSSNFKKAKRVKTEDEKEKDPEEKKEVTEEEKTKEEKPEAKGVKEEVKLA

[2] = biological target: T2, Protein deacetylase HDAC6 (Homo sapiens, UniProt Q9UBN7); test: Inhibition of recombinant human HDAC6 using Boc-L-Lys(acetyl)-MCA as substrate by fluorogenic enzymatic assay
T2 sequence (Q9UBN7 whole entry): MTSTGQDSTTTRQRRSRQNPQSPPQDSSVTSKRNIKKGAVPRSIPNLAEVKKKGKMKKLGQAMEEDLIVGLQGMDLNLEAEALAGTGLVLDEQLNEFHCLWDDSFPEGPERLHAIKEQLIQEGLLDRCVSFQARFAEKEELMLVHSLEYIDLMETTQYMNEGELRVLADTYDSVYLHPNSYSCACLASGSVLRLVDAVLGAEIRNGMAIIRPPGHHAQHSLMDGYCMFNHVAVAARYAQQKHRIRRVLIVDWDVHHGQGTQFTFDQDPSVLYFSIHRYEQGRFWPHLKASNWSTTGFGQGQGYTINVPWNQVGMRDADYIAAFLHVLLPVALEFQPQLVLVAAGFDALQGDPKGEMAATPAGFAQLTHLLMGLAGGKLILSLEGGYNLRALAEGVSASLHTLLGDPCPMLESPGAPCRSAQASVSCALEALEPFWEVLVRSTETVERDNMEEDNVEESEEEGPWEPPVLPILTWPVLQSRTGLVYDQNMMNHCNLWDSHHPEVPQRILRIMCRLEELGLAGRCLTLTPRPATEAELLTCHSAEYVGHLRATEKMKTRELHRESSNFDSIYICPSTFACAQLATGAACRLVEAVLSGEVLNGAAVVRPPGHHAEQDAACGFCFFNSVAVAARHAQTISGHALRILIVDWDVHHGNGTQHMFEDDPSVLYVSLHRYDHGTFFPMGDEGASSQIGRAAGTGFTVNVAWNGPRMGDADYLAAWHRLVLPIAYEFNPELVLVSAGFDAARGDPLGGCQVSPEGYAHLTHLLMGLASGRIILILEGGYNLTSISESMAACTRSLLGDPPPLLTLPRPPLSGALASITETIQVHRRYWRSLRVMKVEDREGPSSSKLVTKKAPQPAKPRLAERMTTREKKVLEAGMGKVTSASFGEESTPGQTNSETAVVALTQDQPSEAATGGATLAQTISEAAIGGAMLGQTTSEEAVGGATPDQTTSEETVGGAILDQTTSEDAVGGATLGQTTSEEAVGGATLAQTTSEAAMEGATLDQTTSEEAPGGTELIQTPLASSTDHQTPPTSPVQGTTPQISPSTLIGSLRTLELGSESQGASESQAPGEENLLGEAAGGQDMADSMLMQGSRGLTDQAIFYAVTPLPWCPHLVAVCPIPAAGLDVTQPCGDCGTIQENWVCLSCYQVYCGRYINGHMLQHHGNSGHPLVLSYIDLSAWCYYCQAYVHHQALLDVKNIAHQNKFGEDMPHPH

Histone deacetylase 7 = biological target: T3, Histone deacetylase 7 (Homo sapiens, UniProt Q8WUI4); test: Inhibition of recombinant human HDAC7 using Boc-L-Lys(trifluoroacetyl)-MCA as substrate by fluorogenic enzymatic assay
T3 sequence (Q8WUI4 whole entry): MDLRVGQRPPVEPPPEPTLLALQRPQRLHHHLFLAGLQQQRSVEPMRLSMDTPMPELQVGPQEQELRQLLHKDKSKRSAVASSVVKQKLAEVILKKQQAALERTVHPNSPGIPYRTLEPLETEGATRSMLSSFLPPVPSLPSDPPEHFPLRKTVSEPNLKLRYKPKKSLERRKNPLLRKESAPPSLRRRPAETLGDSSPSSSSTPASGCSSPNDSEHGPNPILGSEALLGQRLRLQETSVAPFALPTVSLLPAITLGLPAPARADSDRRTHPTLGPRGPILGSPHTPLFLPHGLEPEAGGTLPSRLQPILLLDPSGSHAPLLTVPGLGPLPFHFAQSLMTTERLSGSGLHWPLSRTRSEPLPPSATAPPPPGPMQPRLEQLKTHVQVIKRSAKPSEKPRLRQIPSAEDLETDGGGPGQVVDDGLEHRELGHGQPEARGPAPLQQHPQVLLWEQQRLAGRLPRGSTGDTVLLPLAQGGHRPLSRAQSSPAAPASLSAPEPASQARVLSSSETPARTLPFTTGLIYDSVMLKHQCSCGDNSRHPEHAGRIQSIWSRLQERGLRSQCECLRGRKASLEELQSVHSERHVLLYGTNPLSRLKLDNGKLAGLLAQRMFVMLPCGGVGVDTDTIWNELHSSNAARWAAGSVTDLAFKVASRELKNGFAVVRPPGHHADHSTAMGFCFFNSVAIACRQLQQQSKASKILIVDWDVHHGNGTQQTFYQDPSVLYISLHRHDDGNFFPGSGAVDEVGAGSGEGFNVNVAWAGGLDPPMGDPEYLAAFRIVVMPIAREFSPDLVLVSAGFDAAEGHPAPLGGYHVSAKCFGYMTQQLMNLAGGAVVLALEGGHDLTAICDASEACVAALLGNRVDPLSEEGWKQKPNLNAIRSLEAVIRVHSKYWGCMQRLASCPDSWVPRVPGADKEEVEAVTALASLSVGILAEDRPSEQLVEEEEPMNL

Histone deacetylase 8 = biological target: T4, Histone deacetylase 8 (Homo sapiens, UniProt Q9BY41); test: Inhibition of recombinant human HDAC8 using Boc-L-Lys(trifluoroacetyl)-MCA as substrate by fluorogenic enzymatic assay
T4 sequence (Q9BY41 whole entry): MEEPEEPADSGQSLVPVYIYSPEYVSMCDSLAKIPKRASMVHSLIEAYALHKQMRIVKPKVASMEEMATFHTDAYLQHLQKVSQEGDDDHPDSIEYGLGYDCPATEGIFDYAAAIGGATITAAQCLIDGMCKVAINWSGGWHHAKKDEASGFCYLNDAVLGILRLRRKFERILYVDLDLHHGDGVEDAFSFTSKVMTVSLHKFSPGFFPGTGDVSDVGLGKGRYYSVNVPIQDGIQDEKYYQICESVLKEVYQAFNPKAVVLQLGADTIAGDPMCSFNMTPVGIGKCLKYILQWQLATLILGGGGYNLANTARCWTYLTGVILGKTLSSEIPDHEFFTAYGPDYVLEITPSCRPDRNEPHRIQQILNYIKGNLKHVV

[3] = biological target: T5, Histone deacetylase 7 (Homo sapiens) (UniProt Q8WUI4); test: Ratio of SAHA Kd to compound Kd for recombinant human HDAC7
T5 sequence (whole entry): T3 sequence (Q8WUI4 whole entry)

Histone deacetylase [4] = test: Inhibition of HDAC in human K562 cells using Boc-L-Lys(acetyl)-MCA as substrate by fluorogenic cellular assay; type: cell-based
In short: (§1)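 K562 cells were grown in RPMI with 10% FCS, L-glutamine and gentamycin, then pelleted. Lysis in 50 mM Tris–HCl pH 8.5, 1 M NaCl, 1 mM MgCl₂, Triton X-100 (up to 5× pellet volume), 2 h at 37 °C. The diluted lysate replaces recombinant enzyme in the two-step fluorogenic trypsin-coupled assay with substrate at 20 µM final. Read-out is AMC fluorescence (ex 390, em 460 nm), giving IC50.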

Histone deacetylase [5] = test: Inhibition of HDAC in human K562 cells using Boc-L-Lys(trifluoroacetyl)-MCA as substrate by fluorogenic cellular assay; type: cell-based; in short: as §1
[6] = biological target: T6, Histone deacetylase 8 (Homo sapiens) (UniProt Q9BY41); test: Ratio of SAHA Kd to compound Kd for recombinant human HDAC8
T6 sequence (whole entry): T4 sequence (Q9BY41 whole entry)

Structure (SMILES)	Kd [1] [µM]	Kd (Histone deacetylase 1) [µM]	Kd [2] [µM]	Kd (Histone deacetylase 7) [µM]	Kd (Histone deacetylase 8) [µM]	Ratio [3]	IC50 (Histone deacetylase [4]) [µM]	IC50 (Histone deacetylase [5]) [µM]	Ratio [6]
O=C(NO)C(F)(F)C(F)(F)C(F)(F)C(F)(F)C(F)(F)C(F)(F)C(=O)Nc1ccccc1	0.54	29	11	11	17	3	> 50	49	
O=C(NO)C(F)(F)C(F)(F)C(F)(F)C(F)(F)C(F)(F)C(F)(F)C(=O)Nc1nc(-c2ccccc2)cs1	2.2	2.6	5.4	1.4	1.5	25	30	14	2
